Shown are actives, neighbours in structure and some others; about 2.2% of the full set was active somewhere.
PABP polyA inh – PABP poly(A) RNA binding inhibitors, primary screen, biochemical, fluorescence polarization, uHTS; calls only at 35 µM; Polyadenylate-binding protein 1 (Homo sapiens), P11940; 290,000 compounds, 1% hits; AID 2014, 2009;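 note: calls also rest on retests at 20 µM and on dose response follow-up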
Target sequence (P11940 whole entry, looked up): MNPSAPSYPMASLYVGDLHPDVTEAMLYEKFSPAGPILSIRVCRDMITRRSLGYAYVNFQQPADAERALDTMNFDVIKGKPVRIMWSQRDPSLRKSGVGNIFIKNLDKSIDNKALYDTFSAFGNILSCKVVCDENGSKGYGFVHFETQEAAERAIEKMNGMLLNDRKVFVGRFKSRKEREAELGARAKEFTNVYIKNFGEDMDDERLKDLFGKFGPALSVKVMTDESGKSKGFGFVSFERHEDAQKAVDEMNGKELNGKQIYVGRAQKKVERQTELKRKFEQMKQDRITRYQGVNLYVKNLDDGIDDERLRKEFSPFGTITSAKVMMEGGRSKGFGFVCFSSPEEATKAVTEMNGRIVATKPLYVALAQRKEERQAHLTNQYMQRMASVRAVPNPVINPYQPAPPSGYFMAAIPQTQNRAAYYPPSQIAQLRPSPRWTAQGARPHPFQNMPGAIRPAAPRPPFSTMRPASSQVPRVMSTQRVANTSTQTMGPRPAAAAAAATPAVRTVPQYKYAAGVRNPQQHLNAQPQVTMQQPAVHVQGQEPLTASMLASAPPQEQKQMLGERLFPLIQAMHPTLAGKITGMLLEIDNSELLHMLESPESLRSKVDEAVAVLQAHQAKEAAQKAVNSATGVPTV
PABP1 MLLE inh – inhibitors of PABP1 MLLE–PAM2 peptide binding, primary screen, biochemical, fluorescence polarization, FITC-PAM2, GST-MLLE. Polyadenylate-binding protein 1 (Homo sapiens), P11940. inhibition, % at 20 µM. 360,000 compounds, 0.36% hits. AID 588489, 2011; in the data active = inhibition above about 35%, passing the limit was not always enough
VIM-2 inh – VIM-2 metallo-beta-lactamase inhibitors, primary screen, biochemical, epi-absorbance readout, Pseudomonas aeruginosa enzyme; 290,000 compounds, 0.89% hits; purified VIM-2, nitrocefin hydrolysis, epi-absorbance fluorescence; inhibition, % at 5.6 µM;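 active = inhibition above the mean of all tested compounds plus 3 SD, cutoff set per screening run, cut at about 7.5% in these data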;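 note: red hydrolysis product quenches plate fluorescence so inhibitors raise well fluorescence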
IMP-1 inh – IMP-1 metallo-beta-lactamase inhibitors, primary screen, biochemical, epi-absorbance readout, Pseudomonas aeruginosa enzyme | purified IMP-1, nitrocefin hydrolysis, epi-absorbance fluorescence | 290,000 compounds, 0.45% hits | inhibition, % at 5.6 µM;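 active = inhibition above the mean plus 3 SD of all compounds in the same screening run, cut at about 4.5% in these data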
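System: purified IMP-1; amount: IMP-1 0.2 nM before substrate addition; compound: single dose, 5.6 µM; times: 25 °C, 15 min preincubation, 25 min reaction; signal: Epi-absorbance via hydrolysed-nitrocefin quenching of white-plate fluorescence, 480/530 nm, EDTA stop; benchmarks: DMSO with and without IMP-1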
eIF4H inh – human eIF4H binding inhibitors, primary screen, translation initiation inhibitor project, biochemical, uHTS, fluorescence polarization; Eukaryotic translation initiation factor 4H (Homo sapiens), Q15056; eIF4H fluorescence polarization binding assay; inhibition, % at 35 µM; 290,000 compounds, 0.94% hits; AID 2012, 2009;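 note: calls also rest on retests at 20 µM and on dose response follow-up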
Numbers stand for hits; . = inactive; ? = inconclusive; / = no result given; + = active, no number. Unless noted, the rule behind the calls is not given here.

SMILES | PABP polyA inh | PABP1 MLLE inh | VIM-2 inh | IMP-1 inh | eIF4H inh
C=C1c2cc(OC)ccc2NC(=O)N1CC | . | . | . | 5.8 | .
CCC1CCCCN1C(=O)Cn1nc([N+](=O)[O-])c(Cl)c1C (stereo unspecified) | . | . | . | . | .
O=C(/C=C/c1ccc([N+](=O)[O-])cc1)c1ccco1 | . | . | . | . | .
N#Cc1cc2cc3c(cc2nc1N1CCOCC1)OCO3 | . | . | . | 4.5 | .
CCCCCc1c(O)nc(SCCN(CC)CC)[nH]c1=O | + | . | . | . | +
Cc1ccccc1C(=O)NC(=S)Nc1ccc2[nH]c(=O)[nH]c2c1 | . | . | . | . | .
Cc1ccc(C2=NC(=O)/C(=C/c3cc(O)c(O)c(Br)c3)S2)cc1 | + | . | . | . | 56
O=C(N/N=C/c1ccc(-c2ccc(S(=O)(=O)Nc3ncccn3)cc2)o1)c1cc2ccccc2cc1O | + | . | . | . | 83
Cn1ccnc1SCC(=O)NC1CCCC1 | . | . | . | . | .
Cc1[nH]nc2c1C(c1ccco1)C(C#N)=C(N)O2 (stereo unspecified) | . | . | . | . | .
Cn1c(N)nc2nc(CCc3ccccc3)c(=O)[nH]c2c1=O | . | . | . | 5.2 | .
COc1ccc(N2C(=O)C3CCCN3C2c2ccc(C)o2)cc1 (stereo unspecified) | . | . | . | . | .
C[C@@H]1CN(c2c(F)c(N)c3c(=O)c(C(=O)O)cn(C4CC4)c3c2F)C[C@H](C)N1 | . | / | 8.4 | . | .
Cc1ccc(-c2csc3ncn(CC#N)c(=O)c23)cc1C | + | . | . | . | 54
CN1CC=C2C(C#N)=C(N)C(C#N)(C#N)C(c3cccc(Cl)c3Cl)C2C1 (stereo unspecified) | . | . | . | . | 122
CC(C)C(=O)Nc1cccc(-c2cnc3ccccc3n2)c1 | . | . | . | . | .
COc1ccc(CCNC(=O)c2cc3c(=O)n4cccc(C)c4nc3n(Cc3ccco3)c2=N)cc1OC | . | . | . | . | 63
CC1(C(=O)NS(=O)(=O)c2cccc(C#N)c2)CCN1C(=O)CC1CCCC1 (stereo unspecified) | / | . | / | / | /
Cc1ccc(C)c(N(CC(=O)N/N=C/c2ccc(-c3ccc([N+](=O)[O-])cc3)o2)S(=O)(=O)c2ccccc2)c1 | . | . | . | . | ?
COc1ccc(CCNC(=O)C(=O)NCC2OCCN2S(=O)(=O)c2ccc3c(c2)OCCO3)cc1 (stereo unspecified) | . | . | . | . | .
Cc1ccc2nc3c(c(C(=O)O)c2c1)CCC3 | . | . | . | . | .
COc1cccc(/C(C)=N/NC(=O)Cc2c(C)[nH][nH]c2=O)c1 | . | . | . | . | .
CCOC(=O)c1sc(NC(=O)/C=C/c2ccccc2)nc1C | . | . | . | . | 11
Cc1c(C(=O)NC(=S)Nc2ccc3c4c(cccc24)CC3)cccc1[N+](=O)[O-] | . | 42 | . | . | .
Cc1ccc([C@H]2N[C@]3(CCCN(Cc4ccc(Cl)cc4)C3=O)[C@H]3C(=O)N(Cc4ccccc4)C(=O)[C@@H]23)cc1 | / | . | / | / | /
SMILES | PABP polyA inh | PABP1 MLLE inh | VIM-2 inh | IMP-1 inh | eIF4H inh
O=C(CN1C(=O)NC2(CCCCC2)C1=O)Oc1ccc2c(C(F)(F)F)cc(=O)oc2c1 | / | 44 | / | / | /
Cc1[nH]c(C)c(S(=O)(=O)NCc2ccc(F)cc2)c1C(=O)N1CCCC1 | . | . | . | . | .
CC(Nc1ccc(F)cc1)=[N+](C)CCNS(=O)(=O)c1ccc(Cl)cc1 | + | . | . | . | .
CN(C)c1ccc(C2Nc3cccc4cccc(c34)N2)cc1 | . | . | . | . | .
CNC(=O)NC(=O)C(C)OC(=O)c1cc2c(s1)CCCCC2 (stereo unspecified) | . | . | . | . | .
Cc1ccc2c(c1)c1nc3ccccc3nc1n2CCN1CCOCC1 | . | . | . | . | .
Cc1nc(C(F)(F)F)nc(Nc2ccc(N=Nc3ccccc3)cc2)c1C#N | . | . | . | . | .
O=C(NC1=NCCS1)c1cccs1 | . | 44 | . | . | .
CCCN1CCC(=O)N(CCO)CC1 | . | . | . | . | .
CC1=C(C(=O)Nc2ccccc2)C(c2ccc(C)o2)n2c(s/c(=C\c3ccco3)c2=O)=N1 (stereo unspecified) | + | . | . | . | 84
COc1cc(C=Nc2ccccc2C(=O)Nc2ccccc2)cc(OC)c1OC | + | . | . | . | 3.3
CCC(=O)NCCn1c(C)cc2ccccc21 | + | . | . | . | 106
O=C(c1ccccc1)c1ccccc1N1C(=O)C=CC1=O | . | 39 | . | . | .
Cc1ccc2nc(Cl)c3cc(C(=O)N(CCN(C)C)Cc4ccco4)sc3c2c1 | . | . | 8.3 | . | .
Cc1cc(C)c2c(n1)nn1c(NCCCn3ccnc3)cc(C)nc21 | . | / | / | / | .
O=C(NCCCO)c1c(O)c2cccc3c2n(c1=O)CCC3 | . | . | 11 | . | .
Cc1cc2ccccc2n1CCNC(=O)c1ccc(Br)o1 | + | 43 | . | . | 59
O=c1[nH]c(/C=C\c2ccc(O)c(O)c2)nc(O)c1[N+](=O)[O-] | + | . | . | . | 50
O=C(O)CCCNc1cc(N2CCC3(CC2)OCCO3)c2noc3c2c1C(=O)c1ccccc1-3 | + | / | . | . | 115
Cc1ccc(C)n1-c1sc2c(c1C#N)CCCC2 | . | . | . | . | .
C=CCN(C(=O)Cc1cccs1)c1nc(-c2ccc(S(C)(=O)=O)cc2)cs1 | . | . | . | 5.3 | .
Cc1ccc(S(=O)(=O)N2CCCCC2)cc1NC(=O)COC(=O)c1ccc2c(c1)OCO2 | . | . | . | . | 2.0
Cc1cc(Cl)ccc1OCC(=O)Nc1cccnc1 | . | . | . | . | .
N#CC1=C2SCN(c3ccccc3)CN2C(=O)CC1c1cccs1 (stereo unspecified) | + | . | . | . | 23
CC(C)(C)c1cc(CCC(=O)NCC2CCCO2)cc(C(C)(C)C)c1O (stereo unspecified) | . | . | . | . | .
C=CCSc1nc2ccccc2n2cnnc12 | . | . | 10 | . | .
COC(=O)c1ccc2nc(-c3ccc(C)cc3)c(CC3CCCCC3)n2c1 | / | . | / | / | /
Cn1c(SCC(=O)N/N=C/C=C\c2ccco2)nc2ccccc21 | + | . | . | . | 90
CC1CC(=O)c2c(cc3c(-c4c(O)cc(O)c5c(O)c6c(cc45)OC(C)CC6=O)c(O)cc(O)c3c2O)O1 (stereo unspecified) | + | . | . | . | 100
O=C(O)c1cc(Cl)ccc1-c1ccc(/C=C/c2cc(C(F)(F)F)[nH]c(=O)n2)o1 | ? | . | . | . | ?

Screening data (PubChem)
